Data on two molecules can be found in ChEMBL document CHEMBL4024779, “Novel Terminal Bipheny-Based Diapophytoene Desaturases (CrtN) Inhibitors as Anti-MRSA/VISR/LRSA Agents with Reduced hERG Activity” (J Med Chem, 2018).

Activity calls are given as the source filed them.

The test system of series [1] is Staphylococcus aureus. As to the kind of experiment: Antibacterial activity against methicillin-resistant Staphylococcus aureus NRS271 assessed as change in bacterial growth at 0.2 mM […]. The format is functional.
The subject of series [2] is Staphylococcus aureus. As to the kind of experiment: In vivo anti-virulence activity against Staphylococcus aureus Newman infected in BALB/c mouse model assessed as reduction in bacterial load in heart at 0.4 mg bid for 4.5 days administered intraperitoneally 24 hrs prior to infection by serial dilution method. It counts as functional, organism-based. In short, it runs like this: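 Mice (n=10 per group) got 2.3 × 10^7 CFU S. aureus Newman by retro-orbital injection. Compound was given intraperitoneally b.i.d., either 24 h before infection (4.5 d) or 6 h after infection (3.5 d). Mice were sacrificed after 4.5 d and CFU counted in kidneys and hearts. Groups were compared by two-tailed Mann-Whitney test.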

In series [3] the test system is Staphylococcus aureus. In words: In vivo anti-virulence activity against methicillin-resistant Staphylococcus aureus Mu50 infected in BALB/c mouse model assessed as reduction in bacterial load in kidneys at 0.4 mg bid for 4.5 days administered intraperitoneally 24 hrs prior to infection by serial dilution method. On the set-up: scale not given: the % may be the effect or the level left. It counts as functional. In a few lines: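 Mice (n=10 per group) infected retro-orbitally with S. aureus Mu50 (1.1 × 10^9 or 1.3 × 10^9 CFU) or NRS271 (2.3 × 10^8 CFU). Compound given i.p. b.i.d., either 6 h after infection for 3.5 d or 24 h before infection for 4.5 d. Mice killed after 4.5 d; log10 CFU per organ counted in kidneys and hearts. Two-tailed Mann−Whitney test.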

The test system of series [4] is Trichophyton mentagrophytes. As to the kind of experiment: In vitro antifungal activity against Trichophyton mentagrophytes after 7 days by serial dilution method. It counts as functional. The following applies: 168 h.
The nature of series [5]: Inhibition of CrtN in methicillin-resistant Staphylococcus aureus NRS271 assessed as reduction in staphyloxanthin levels after 48 hrs by spectrophotometric method-based pigment inhibition assay.
For series [6], the system named is Staphylococcus aureus. As to the kind of experiment: Antibacterial activity against methicillin-resistant Staphylococcus aureus Mu50 assessed as change in bacterial growth at 0.2 mM […]. It counts as functional.
Series [7] deals with T1, 4,4'-diapophytoene desaturase (4,4'-diaponeurosporene-forming) (Staphylococcus aureus (strain Newman), UniProt O07855).
T1 sequence (O07855 whole entry): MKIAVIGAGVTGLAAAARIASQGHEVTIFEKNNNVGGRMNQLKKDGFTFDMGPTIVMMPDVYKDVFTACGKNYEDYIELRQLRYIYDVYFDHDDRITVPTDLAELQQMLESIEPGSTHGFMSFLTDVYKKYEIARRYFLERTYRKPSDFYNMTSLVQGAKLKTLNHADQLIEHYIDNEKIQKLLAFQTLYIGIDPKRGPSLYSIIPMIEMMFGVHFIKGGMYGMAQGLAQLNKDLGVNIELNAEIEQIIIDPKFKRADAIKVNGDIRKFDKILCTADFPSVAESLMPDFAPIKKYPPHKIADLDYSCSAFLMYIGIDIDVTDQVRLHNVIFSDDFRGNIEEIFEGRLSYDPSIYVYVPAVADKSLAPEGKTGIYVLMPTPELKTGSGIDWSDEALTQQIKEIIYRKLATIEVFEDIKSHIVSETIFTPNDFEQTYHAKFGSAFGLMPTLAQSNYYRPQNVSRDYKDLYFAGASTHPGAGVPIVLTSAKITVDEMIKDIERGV
In words: Inhibition of Staphylococcus aureus Newman 6His-tagged CrtN expressed in Escherichia coli BL21 (DE3)/pET28a::CrtN assessed as reduction in staphyloxanthin levels using diapophytoene as substrate after overnight incubation by spectrophotometric analysis. Also noted: species or system Staphylococcus aureus subsp. aureus str. Newman.

For series [8], the system named is Staphylococcus aureus. In words: In vivo anti-virulence activity against methicillin-resistant Staphylococcus aureus XN108 infected in BALB/c mouse model assessed as reduction in bacterial load in heart at 0.1 mg bid for 3.5 days administered intraperitoneally 6 hrs post infection by serial dilution method relative to vancomycin. It counts as functional, organism-based. In short, it runs like this: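 Mice infected retro-orbitally with S. aureus NF65Y (3.5 × 10^8 CFU) or XN108 (2.1 × 10^8 CFU). Test compound given i.p. b.i.d. starting 6 h post-infection. […] Log10 CFU per kidney and heart counted. Two-tailed Mann−Whitney test.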

The subject of series [9] is Staphylococcus aureus. As to the kind of experiment: In vivo anti-virulence activity against methicillin-resistant Staphylococcus aureus LRSA56 infected in BALB/c mouse model assessed as reduction in bacterial load in kidney at 0.1 mg bid for 3.5 days administered intraperitoneally 6 hrs post infection by serial dilution method relative to linezolid. The format is functional. Also noted: scale not given: the % may be the effect or the level left. In short, it runs like this: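 Mice were infected by retro-orbital injection with LRSA56 (5.0 × 10^7 CFU) or LRSA202 (7.0 × 10^7 CFU). Compound was given intraperitoneally 6 h after infection. […] Log10 CFU was counted in kidneys and hearts, with groups compared by two-tailed Mann-Whitney test.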

The subject of series [10] is Staphylococcus aureus. In words: In vivo anti-virulence activity against Staphylococcus aureus Newman infected in BALB/c mouse model assessed as reduction in bacterial load in heart at 0.4 mg bid for 3.5 days administered orally 6 hrs post infection by serial dilution method relative to vancomycin. Also noted: scale not given: the % may be the effect or the level left. The format is functional. In a few lines: (§1)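 Mice got 3.1 × 10^7 CFU S. aureus Newman by retro-orbital injection. Oral compound was given b.i.d. for 3.5 d, starting 6 h after infection. […] Log10 CFU was counted per kidney and per heart.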

The subject of series [11] is Rattus norvegicus. As to the kind of experiment: Toxicity in Sprague-Dawley rat at 60 to 1000 mg/kg, po administered as single dose assessed as poisoning symptoms measured during 2 weeks post administration. It counts as organism-based. To be noted: in vivo, 336 h. In short, it runs like this:
(§2)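 Rats, 30 in total, randomised into three groups. Each received a single oral dose of 60, 250 or 1000 mg/kg on day 1. Poisoning symptoms, mortality, behaviour, water and food consumption and body weight monitored immediately and over 2 weeks.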

Series [12] can be described thus: Inhibition of CrtN in methicillin-resistant Staphylococcus aureus NRS108 assessed as reduction in staphyloxanthin levels after 48 hrs by spectrophotometric method-based pigment inhibition assay.
Series [13] can be described thus: Half life in mouse at 2 mg/kg, iv administered as single dose by LC-MS/MS analysis. To be noted: in vivo. The format is ADME, organism-based.
Series [14] can be described thus: AUC (0 to infinity) in mouse at 2 mg/kg, iv administered as single dose by LC-MS/MS analysis. Also noted: dose 2 mg/kg, time infinity, route intravenous. The format is ADME, organism-based. To be noted: in vivo.
Series [15] deals with Staphylococcus aureus. In words: In vivo anti-virulence activity against Staphylococcus aureus Newman infected in BALB/c mouse model assessed as reduction in bacterial load in heart at 0.1 mg bid for 3.5 days administered orally 6 hrs post infection by serial dilution method relative to vancomycin. It counts as functional. On the set-up: scale not given: the % may be the effect or the level left. In a few lines: as §1

Series [16] is described as follows: AUC (0 to 24 hrs) in Sprague-Dawley rat at 5 mg/kg, iv administered as single dose by LC-MS/MS analysis. The format is ADME, organism-based. Also noted: dose 5 mg/kg, time < 24 hr, route intravenous. To be noted: in vivo.
Series [17] has as its system Staphylococcus aureus. In words: In vivo anti-virulence activity against Staphylococcus aureus Newman infected in BALB/c mouse model assessed as reduction in bacterial load in heart at 0.2 mg bid for 3.5 days administered orally 6 hrs post infection by serial dilution method relative to control. It counts as functional, organism-based. In short, it runs like this:
as §1

The nature of series [18]: AUC (0 to 24 hrs) in mouse at 2 mg/kg, iv administered as single dose by LC-MS/MS analysis. The format is ADME, organism-based. The following applies: in vivo. Also noted: dose 2 mg/kg, time < 24 hr, route intravenous.
Series [19] in a line: AUC (0 to infinity) in mouse at 10 mg/kg, po administered as single dose by LC-MS/MS analysis. It counts as ADME, organism-based. Also noted: dose 10 mg/kg, time infinity, route oral. The following applies: in vivo.
Series [20] has as its system Rattus norvegicus. In words: Toxicity in Sprague-Dawley rat at 60 to 1000 mg/kg, po administered as single dose assessed as changes in water consumption measured during 2 weeks post administration. The format is organism-based. To be noted: in vivo, 336 h. In a few lines: as §2
Series [21] can be described thus: Half life in mouse at 10 mg/kg, po administered as single dose by LC-MS/MS analysis. The format is ADME, organism-based. The following applies: in vivo.

For `CN(C/C=C/c1ccc(-c2ccccc2)cc1)Cc1cccc2cc[nH]c12.Cl`, the outcome in the series with Staphylococcus aureus [1], in the series with Staphylococcus aureus [2] and with Staphylococcus aureus [6] was inactive. For the same molecule, in the series on Staphylococcus aureus [3], the Activity is reported as more than 95%. This molecule also showed an MIC80 in [4] of more than 64 µg/mL. Besides, the results for the IC50 in series [5] and in [7] were 10.1 nM and 200 nM, respectively.

Turning to `CN(C/C=C/c1ccc(-c2ccccc2)cc1)Cc1coc2ccccc12.Cl`, the outcome in the series on Staphylococcus aureus [8] and with Staphylococcus aureus [2] was Active. The Activity in the series with Staphylococcus aureus [9] is listed as more than 54.3%; in the series on Staphylococcus aureus [10] it was more than 55.3%; in the series on Rattus norvegicus [11], “Non-Toxic”; in the series on Staphylococcus aureus [15], more than 55.3%; in the series with Staphylococcus aureus [3], more than 95%; in the series with Rattus norvegicus [20], “Non-Toxic”. Further, the result in the series on Staphylococcus aureus [1], with Staphylococcus aureus [17] and with Staphylococcus aureus [6] was inactive. Besides, the figures for the IC50 in [12], in series [5] and in series [7] were 5.6 nM, 5.6 nM and 400 nM, respectively. Also, the results for the half-life in series [13] and in series [21] were 123 min and 201 min, respectively. The AUC(0-inf) in series [14] came out at 1090 ng·h/mL; in series [19], 4560 ng·h/mL. Besides, the figures for the AUC(0-t) at 24 h in series [16] and in series [18] were 2810 ng·h/mL and 1070 ng·h/mL, respectively. In addition, in [4], the MIC80 was more than 64 µg/mL.

The MIC80 is an inhibitory concentration at the 80% level, which refers to growth in some studies and to a panel of isolates in others. The IC50 is the concentration at which inhibition is half-maximal. As a reminder, the half-life is the time needed for the level to fall by half in the phase considered. As a reminder, the AUC(0-inf) is the area under the concentration-time curve extrapolated to infinity. One may read the AUC(0-t) as the area under the concentration-time curve up to a stated or last time point.
